Laboratory results published in ChEMBL document CHEMBL1122025, “Catechol O-methyltransferase. 11. Inactivation by 5-hydroxy-3-mercapto-4-methoxybenzoic acid” (1982).

Tests used:
[1] = target: T1, Catechol O-methyltransferase (Rattus norvegicus) (UniProt P22734); experiment: Inhibition of Catechol O-methyltransferase from rat liver at time zero with […] of the enzyme after pre-incubation for 30 min (in presence of DTT)
T1 sequence (whole entry): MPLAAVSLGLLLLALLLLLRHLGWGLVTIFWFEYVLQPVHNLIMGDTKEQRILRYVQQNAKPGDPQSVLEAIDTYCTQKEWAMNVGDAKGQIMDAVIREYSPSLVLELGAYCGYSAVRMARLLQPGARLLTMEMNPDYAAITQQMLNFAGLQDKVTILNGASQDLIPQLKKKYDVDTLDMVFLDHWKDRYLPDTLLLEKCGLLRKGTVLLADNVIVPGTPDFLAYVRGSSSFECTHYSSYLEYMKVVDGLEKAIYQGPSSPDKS

Rattus norvegicus [2] = species on record: Rattus norvegicus; experiment: Effect of dialysis on inhibitory potency when COMT is pre-incubated in the absence of dithiothreitol (DTT) (before dialysis); format: functional
Method in brief: (§1)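 Rat liver COMT (male Sprague-Dawley, partially purified, DTT-reactivated before use) preincubated 30 min at 37 °C in 0.2 M phosphate buffer pH 7.6 with 1 mM inhibitor, with or without 8.0 mM DTT. Activity was then assayed directly or after dialysis against 0.2 M phosphate pH 7.6 containing 8.0 mM DTT. Result expressed as % activity remaining.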

Rattus norvegicus [3] = species on record: Rattus norvegicus; experiment: Effect of dialysis on inhibitory potency when COMT is pre-incubated in the absence of dithiothreitol (DTT) (after dialysis (-DTT)); format: functional
Rattus norvegicus [4] = species on record: Rattus norvegicus; experiment: Effect of dialysis on inhibitory potency when COMT is pre-incubated with dithiothreitol (+DTT) (after dialysis); format: functional; method in brief: as §1
[5] = target: T1, Catechol O-methyltransferase (Rattus norvegicus); experiment: Inhibition constant against Catechol O-methyltransferase from rat liver in the presence of 4 mM of dithiothreitol (DTT)
Rattus norvegicus [6] = species on record: Rattus norvegicus; experiment: Effect of dialysis on inhibitory potency when COMT is pre-incubated in the absence of dithiothreitol (DTT) (after dialysis(+DTT))
Rattus norvegicus [7] = species on record: Rattus norvegicus; experiment: Effect of dialysis on inhibitory potency when COMT is pre-incubated with dithiothreitol (DTT) (before dialysis); format: functional; method in brief: as §1
[8] = target: T1, Catechol O-methyltransferase (Rattus norvegicus); experiment: Inhibition of Catechol O-methyltransferase from rat liver at time zero with no further inactivation of the enzyme after pre-incubation for 30 min (in absence of DTT)
[9] = target: T1, Catechol O-methyltransferase (Rattus norvegicus); experiment: Inhibition constant against Catechol O-methyltransferase from rat liver in the absence of dithiothreitol (DTT)

COc1c(O)cc(C(=O)O)cc1S
inhibition [1]: 39% | Activity remaining (Rattus norvegicus [2]): 7% | Activity remaining (Rattus norvegicus [3]): 1% | Activity remaining (Rattus norvegicus [4]): 87% | Kii [5]: 743 µM | Kis [5]: 1140 µM | Activity remaining (Rattus norvegicus [6]): 76% | Activity remaining (Rattus norvegicus [7]): 70% | inhibition [8]: 91% | Kii [9]: 30.2 µM | Kis [9]: 59.9 µM
